Hits are enriched below; roughly 1.9% of the tested compounds scored in any of these assays.
RAD54 inh – inhibitors of human RAD54 branch migration | Q92698 | RAD54 Holliday junction branch migration, FAM/BHQ fluorescence | hit rate 0.14% among 360,000 | inhibition, % at 10.4 µM;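 active = mean normalized replicate activity at least 40 and at least half of replicates scoring 40 or more; inconclusive = only one of the two criteria met; inactive = mean below 40 and under half of replicates reaching 40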;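 also: 0% = median of neutral control wells and 100% = median of positive control wells; inhibitors cause a drop in the FAM fluorescence signal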
Target sequence (Q92698 whole entry, looked up): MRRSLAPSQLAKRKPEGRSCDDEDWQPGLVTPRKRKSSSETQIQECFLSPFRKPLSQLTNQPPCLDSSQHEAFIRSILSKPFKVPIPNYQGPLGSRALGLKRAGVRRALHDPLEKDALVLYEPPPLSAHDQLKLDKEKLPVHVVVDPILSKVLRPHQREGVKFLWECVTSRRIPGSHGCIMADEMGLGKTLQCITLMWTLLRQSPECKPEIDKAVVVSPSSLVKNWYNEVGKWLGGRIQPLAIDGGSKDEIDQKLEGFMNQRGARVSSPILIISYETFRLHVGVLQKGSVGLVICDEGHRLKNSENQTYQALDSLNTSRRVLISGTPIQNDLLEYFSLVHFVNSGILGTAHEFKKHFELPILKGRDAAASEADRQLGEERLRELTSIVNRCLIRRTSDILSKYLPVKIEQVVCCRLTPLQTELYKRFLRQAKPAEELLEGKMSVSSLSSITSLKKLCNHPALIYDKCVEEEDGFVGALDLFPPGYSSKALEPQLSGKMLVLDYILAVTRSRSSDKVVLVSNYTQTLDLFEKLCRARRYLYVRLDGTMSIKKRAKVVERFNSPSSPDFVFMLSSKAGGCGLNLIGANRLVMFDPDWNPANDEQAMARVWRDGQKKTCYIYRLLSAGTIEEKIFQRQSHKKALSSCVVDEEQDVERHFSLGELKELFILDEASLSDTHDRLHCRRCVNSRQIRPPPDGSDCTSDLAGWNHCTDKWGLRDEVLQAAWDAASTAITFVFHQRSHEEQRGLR
RAD52 inh – RAD52 (human) annealing inhibition. AID 651710. inhibition, % at 18.7 µM. recombinant RAD52 DNA annealing, FRET fluorescence. P43351. hit rate 0.46% among 360,000;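 active = every replicate showing at least 50% inhibition; inconclusive = mean inhibition at least 50% but not in every replicate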
rRNA inh HTS – selective bacterial rRNA inhibition in E. coli. AID 720706. hit rate 1.6% among 350,000. E. coli WT GFP vs humanized-ribosome RFP mutants, fluorescence, 24 h; hits give low values; DMSO median 0, no signal -100. GFP signal change (wild-type ribosome), % (test concentration not listed);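 active = significant combined selectivity score with lowered wild-type GFP, culture density cut under 30%, mutant RFP and density less affected; inactive = any of these conditions unmet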
Cneo AK release – Cryptococcus neoformans lysis via adenylate kinase release | AID 651654 | hit rate 0.2% among 360,000 | lysis activity, % at 15 µM | C. neoformans lysis, adenylate kinase release luminescence, 4 h; normalised: neutral wells 0, clomiphene wells 100;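 active = mean lysis activity across replicates of at least 80%, whatever share of replicates individually reach that level; inactive = mean lysis activity below 80%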
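Material: C. neoformans cells; Schedule: 4 h static compound exposure, 37 °C, read 1 h post-reagent; Measured by: adenylate kinase release luminescence; Read-out: signal increase indicating cell lysis; Controls: Clomiphene as positive lysis control.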
PglD DTNB – PglD (C. jejuni) enzyme inhibition; purified PglD enzyme, DTNB colorimetric CoA detection; hit rate 0.098% among 360,000; inhibition, % at 12.5 µM; in the data active = inhibition above about 16%, passing the limit was not always enough; inconclusive = no clear call, values can overlap the other calls
PglD confirm – PglD (C. jejuni) inhibition confirmation. Purified C. jejuni PglD, DTNB absorbance 412 nm. inhibition, % at 20 µM. shares compounds with PglD DTNB. 320 tested, under 10 active;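 active = mean inhibition across replicates of at least 20% with every single replicate also at 20% or more; inconclusive = mean inhibition at least 20% but some replicate falls below 20%; inactive = mean inhibition under 20% and not all replicates reach it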;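 also: initial rate of CoA release by acetyl transfer from AcCoA to the UDP-4-amino sugar; 0% = median of neutral control wells and 100% = median of positive control wells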
The depositor's hits bear a star; ? = inconclusive; . = not tested or not shown.

SMILES | RAD54 inh | RAD52 inh | rRNA inh HTS | Cneo AK release | PglD DTNB | PglD confirm
Cc1ccc(S(=O)(=O)Nc2ccc3c(c2)CC(=O)N([C@@H](C)CO)C[C@H](C)[C@H](CN(C)Cc2ccc(-c4ccccc4)cc2)O3)cc1 | -4 | 19 | 2 | 1 | 1 | .
Cc1c(C(=O)Nc2ccccc2C(=O)N2CCCC2)cccc1[N+](=O)[O-] | -4 | -13 | 9 | 1 | 23* | 2
COc1ccc(N2CCN(CCC(O)c3ccc4ccccc4c3)CC2)cc1 (stereo not given) | 8 | -4 | 1 | -1 | 29* | 1
CC(=O)c1cccc(-c2cnc3c(NC=O)cc(-c4ccccc4F)cn23)c1 | -5 | -12 | 9 | 2 | 25* | 2
C/C=C/c1ccc2c(c1)O[C@@H](CN(C)C(=O)c1cccc(F)c1)[C@@H](C)CN([C@H](C)CO)S2(=O)=O | 7 | -2 | -2 | -10 | 0 | .
CCc1nc2ccc(C(=O)NCCCn3ccnc3)cn2c1N(C)Cc1cccs1 | 6 | 1 | 3 | -2 | 20* | -5
COc1ccc(CC(=O)NC(=S)NNC(=O)COc2c(C)cccc2C)cc1 | 3 | . | . | 2 | 23* | -4
COc1ccc(N2CCN(c3cc(C)c4ccc(O)cc4n3)CC2)cc1 | 3 | 1 | -8 | -1 | . | .
CCOC(=O)c1cccc(NC(=O)COc2ccc([N+](=O)[O-])cc2)c1 | 8 | . | . | -1 | -2 | .
CCc1ccc(N=C2NC(=O)/C(=C/c3cc(Br)c(OCC(=O)O)c(OC)c3)S2)cc1 | -10 | 39 | -6 | -1 | 27* | 20*
CCOC(=O)c1[nH]c2ccccc2c1CCCN1C(=O)c2ccccc2C1=O | 4 | . | . | 2 | 0 | .
O=C(C#Cc1cccc([N+](=O)[O-])c1)c1ccccc1 | -1 | . | . | -3 | -2 | .
CN1C(=O)c2cc(NC(=O)c3ccno3)ccc2OC[C@H]2O[C@@H](CC(=O)NC3Cc4ccccc4C3)CC[C@@H]21 | 1 | 1 | 1 | -1 | 1 | .
Cc1noc(C)c1NC(=O)N[C@@H]1CC[C@@H](CC(=O)N2CCCCC2)O[C@@H]1CO | 8 | -12 | 1 | 8 | -2 | .
COc1cccc(C#Cc2ccc3c(c2)[C@H]2[C@H](CCN2S(=O)(=O)c2ccc(C)cc2)[C@@H](CO)N3)c1 | . | . | -4 | . | . | .
Cn1c(C(=O)NCCCN2CCc3ccccc3C2)cc2c(=O)n(C)c3ccccc3c21 | 19 | 20 | 2 | -3 | 1 | .
Cc1ccc(CNC(=O)CCCCCNc2nc(=S)[nH]c3ccccc23)cc1 | . | -8 | 14 | . | . | .
COc1ccccc1S(=O)(=O)N1CC[C@@H]2[C@@H](CO)N(C)c3ccc(-c4ccc(F)cc4)cc3[C@@H]21 | 7 | -4 | 3 | 0 | 0 | .
O=C1C2C3C=CC(C3)C2C(=O)N1Cc1ccccc1 (stereo not given) | -12 | . | . | 2 | 22* | -14
CC(C)NC(=O)N(C)C[C@@H]1OCCCC[C@H](C)Oc2ccc(NC(=O)Cc3ccccc3)cc2C(=O)N([C@H](C)CO)C[C@@H]1C | -4 | 12 | 0 | -1 | -2 | .
COc1ccc(N2CCN(/C(=N\S(=O)(=O)c3ccccc3)Nc3nc(C)cc(C)n3)CC2)cc1 | -4 | . | . | 0 | 26* | -5
C[C@@H]1CN(C)C(=O)c2cccnc2O[C@@H]1CN(C)C | . | . | 1 | . | . | .
C#CCOCCOCCOCCNc1nc(N2CCOCC2)nc(N2CCN(C(=O)CCCCCCCCCCNC(=O)[C@H]([C@@H](C)CC)n3cc(CCCCN=C(N)N)nn3)CC2)n1 | 5 | 28 | -54 | 2 | 3 | .
CC(=O)N(C)C[C@H]1Oc2ccccc2CC(=O)N(C)C[C@@H]1C | . | . | 1 | . | . | .
OCCN1CCOCCN(CCO)CCOCC1 | -4 | . | . | 8 | 21* | -31
SMILES | RAD54 inh | RAD52 inh | rRNA inh HTS | Cneo AK release | PglD DTNB | PglD confirm
CCN(CC)S(=O)(=O)c1ccc(S(=O)(=O)N2CCCC2C(=O)O)cc1 (stereo not given) | 9 | -4 | 15 | -3 | 25* | 4
O=C(NCCCN=C1NS(=O)(=O)c2ccccc21)c1ccncc1 | -6 | . | . | -5 | 25* | 2
O=C(CNC(=O)c1ccco1)Nc1ccc(N2CCCCCC2)cc1 | -5 | -10 | . | -1 | 24* | -4
COc1ccc2c3c(n(C)c2c1)[C@@H](CO)NCC31CCN(C(=O)c2cccc(F)c2)CC1 | . | -12 | -2 | . | . | .
c1ccc(CNCCN2CCNCC2)nc1 | -10 | . | . | 0 | 30* | -50
O=C1OCCC1Sc1nnc(-c2ccc(Br)cc2)o1 (stereo not given) | 6 | . | . | 0 | 34* | -3
COc1cc(NC(=O)COC(=O)CSc2cc(C)ccc2C)c(C)cc1[N+](=O)[O-] | 2 | -7 | 1 | -1 | 22* | -6
CCC(=O)N1CC[C@H]2[C@H](CO)Nc3ccc(-c4ccc(OC)cc4)cc3[C@H]21 | 7 | . | -3 | 6 | 0 | .
COc1ccc(N(CC(=O)Nc2cccc(C(C)=O)c2)S(=O)(=O)c2ccc(NC(C)=O)cc2)cc1 | 0 | -34 | -22 | 0 | 77* | 2
O=S(=O)(Nc1cccnc1)c1ccc(Br)c2ccccc12 | -4 | 8 | 1 | 3 | 66* | 9
CCOC(=O)c1[nH]c(C)c(C)c1C | 5 | . | . | -2 | 25* | -1
COc1ccc(NC(=O)N(C)C[C@H]2OCCCC[C@@H](C)Oc3ccc(NC(=O)CCCN(C)C)cc3C(=O)N([C@H](C)CO)C[C@H]2C)cc1 | 6 | -38 | 2 | 0 | -1 | .
CNC[C@@H]1Oc2cc(C#Cc3cccnc3)ccc2S(=O)(=O)N([C@@H](C)CO)C[C@H]1C | -3 | 1 | -1 | -1 | -1 | .
COC(=O)c1ccc(C2C(Oc3ccc(OC)cc3)C(=O)N2CCc2ccc(OC)c(OC)c2)cc1 (stereo not given) | 4 | . | . | 0 | 35* | -12
O=C1N=C2SCCN2/C1=C\c1ccc(Cl)cc1 | -3 | . | . | -4 | 30* | -2
C[C@@H]1CN([C@H](C)CO)C(=O)c2cc(NC(=O)Nc3ccccc3)ccc2O[C@@H](C)CCCCO[C@@H]1CN(C)Cc1ccc2c(c1)OCO2 | -6 | 41 | 2 | 4 | -1 | .
CCCCCn1c(=O)c(Cc2ccccc2)c(O)c2ccccc21 | -5 | . | . | -5 | 22* | 2
CCOc1cc(C2NC(=O)NC(c3ccccc3)=C2C(C)=O)ccc1OC(C)=O (stereo not given) | -4 | -12 | 7 | 2 | 23* | -4
Cc1ccc(CCC(=O)Nc2ccc(N(C)C)cc2)o1 | -7 | -8 | 9 | 0 | 83* | -3
CC[C@H](NC(=O)[C@@H](Cc1ccccc1)NC(=O)[C@H]1O[C@@H](n2ccc(=O)[nH]c2=O)[C@H](O)[C@@H]1O)c1ccccc1 | . | -1 | 16 | . | . | .
CCCc1cc(C(=O)NC2CCCC2)no1 | -9 | -8 | 15 | -3 | 58* | 4
C/C=C/c1ccc([C@@H]2[C@@H](CO)N(C(=O)NCCC)[C@H]2CNC(=O)C2CCC2)cc1 | 3 | . | -9 | 1 | 3 | .
CC1CCCN(S(=O)(=O)c2ccc(Cl)s2)C1 (stereo not given) | 8 | -6 | 8 | -5 | 26* | 12
Cc1cccc(S(=O)(=O)N2CCCCN3[C@H](CO)[C@H](c4ccc(-c5ccccc5)cc4)[C@H]3C2)c1 | 4 | 44 | . | 0 | 1 | .

Screening results deposited in PubChem by Broad Institute.
